Only some compounds are listed: those with a hit (about 6.5% of all), similar ones and a draw of the others.
Ecoli WT expand – growth inhibitors of wild-type E. coli, primary screen, strain BW25113, expanded library, OD600; AID 710, 2007; OD600 absorbance; actives 0.15% (n = 98,000); growth inhibition, % at 100 µM;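 active = growth inhibition above about 50% at one test dose, limit read from the data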;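 also: growth measured after 20 h incubation at 37 °C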
tolC growth inh – growth inhibitors of E. coli tolC mutant, primary screen, strain BW25113 ΔtolC::kan, 384-well; OD615; growth inhibition, % at 10 µM (by protocol); AID 573, 2007; actives 2.2% (n = 65,000);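 active = growth inhibition at or above a cutoff equal to the mean over every tested compound plus 3 SD, cut at about 60% in these data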;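 also: growth measured after 20 h incubation at 37 °C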
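Test system: tolC-deleted E. coli BW25113; medium: LB with kanamycin 50 µg/mL; compound: single-point testing at 10 µM; incubation: 20 h compound exposure of bacteria at 37 °C; signal: OD at 615 nm; evaluation: growth inhibition in percent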
PTK2B oligo ant – antagonists of Pyk2 self-association, primary screen, Q293 cells, FERM NanoBiT luminescence, HTS; Protein-tyrosine kinase 2-beta (Homo sapiens), Q14289; active compounds read low; z-score (the deposit names both 25 µM and 10 µM); actives 0.83% (n = 99,000);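 active = Z-score of -3 or lower, scaled per plate to the spread of control and sample wells; inactive = z-score above -3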;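 also: negative z-score means lost luminescence so less FERM oligomerization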
PostGolgi ctrl – growth inhibition of yeast control strain, primary screen, counter-screen for post-Golgi transport modulator project. AID 738, 2007. inhibition, % at 10 µM. actives 5% (n = 98,000). efflux-deficient yeast background strain, growth absorbance A615, 16 h
Candida biofilm – clotrimazole potentiators killing Candida biofilms, primary screen, with clotrimazole, Alamar Blue | inhibition, % at 6 µM | actives 0.14% (n = 85,000) | AID 834, 2007 | C. albicans biofilm + clotrimazole;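 active = inhibition above 20%; inactive = inhibition below 20%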;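 also: preformed 24 hr biofilms exposed to compound for 48 hr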
PostGolgi yeast – phenotypic screen on post-Golgi transport, primary screen. post-Golgi transport phenotypic cell assay. inhibition, % at 10 µM. actives 0.9% (n = 98,000);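 also: yeast cells grown in 1536-well plates; yeast grown about 18 h at 30C before absorbance read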
A number is an active result; n = inactive; x = no result shown. Rule as the data show it, unless noted: active = inhibition above about 30%; inactive = the rest.

SMILES	Ecoli WT expand	tolC growth inh	PTK2B oligo ant	PostGolgi ctrl	Candida biofilm	PostGolgi yeast
Cc1ccccc1C(=O)Nc1sc(C)c(C)c1C(=O)c1ccccc1	n	x	n	n	x	n
Nc1nc2n(n1)C(c1ccccc1Cl)CC(c1ccc(F)cc1)N2 (stereo not drawn)	n	n	x	n	n	n
COc1ccc(-c2nnc(Sc3nc4ccccc4o3)c3ccccc23)cc1	n	x	n	46	x	n
CN(C)c1ccc2c(c1)OC(N)=C(C#N)C2c1cccc(F)c1 (stereo not drawn)	n	n	-3.1	37	n	n
O=C(NCc1ccco1)c1ccc2nc3sc4c(c3c(=O)n2c1)CCCC4	n	n	x	n	x	n
COC(=O)/C=c1/s/c(=C(/C#N)C(=O)N2CCCCC2)n(-c2ccccc2)c1=O	x	n	x	x	n	x
O=[N+]([O-])c1cccc(-c2ccc(/C=N/NC(=S)Nc3ccccc3)o2)c1	n	x	n	48	x	n
Cc1cc(S(=O)(=O)Nc2ccc(N(C)C)cc2)c(C)s1	n	x	n	48	n	n
CCO/C(C)=C1\C(=O)Nc2ccccc21	n	x	n	n	n	n
Clc1ccccc1OCc1nc(-c2ccncc2)no1	n	n	n	n	n	n
CN(C1CCCCC1)S(=O)(=O)c1ccc(NC(=O)c2ccc(Br)o2)cc1	n	69.7	n	34.5	n	n
CCSc1nc2c(sc3nc(C)cc(C)c32)c(=O)[nH]1	n	x	x	42	x	n
O=C(O)CCCC(=O)N1CCc2cc(S(=O)(=O)N3CCc4ccccc43)ccc21	n	75	x	n	n	n
CC(C)(C)NC(=O)C(c1ccco1)N(C(=O)Cn1nnc(-c2ccc(F)cc2)n1)c1cccc(F)c1 (stereo not drawn)	n	67	n	36	n	n
Cc1cc(C)nc(N(C#N)CCOc2ccc(Cl)cc2)n1	x	x	-4.2	x	n	x
Cc1nc2cc(-c3ccc(Cl)cc3)nn2c(C)c1CCC(=O)NCc1ccco1	n	x	x	32	n	n
O=C(OCc1cc2ccccc2[nH]c1=O)C1CCCO1 (stereo not drawn)	n	n	n	n	n	n
COC(=O)Nc1ccc(S(=O)(=O)N2CCN(C)CC2)cc1	n	n	n	n	x	n
C=C(C)Cn1c(CCNC(=O)C(C)C)nc2ccccc21	n	n	n	41	n	n
COc1cc(NC(=O)c2cccc3c2C(=O)N(Cc2cccnc2)C3)cc(OC)c1OC	n	n	x	n	n	n
O=C(Nc1nnc(-c2ccccc2Cl)o1)c1cccnc1	n	70	n	n	n	n
Cc1ccccc1-c1nc2ccccc2c(=O)n1/N=C/c1ccccc1[N+](=O)[O-]	n	x	n	47	x	n
CCCC(C(=O)Nc1nccs1)c1ccccc1 (stereo not drawn)	n	x	n	n	n	n
Fc1cccc(Cl)c1Cn1nnc(-c2ccc3c(c2)OCO3)n1	n	63	n	n	n	n
Cc1nn(-c2ccccc2)c(Cl)c1C(=O)Nc1c(C)n(C)n(-c2ccccc2)c1=O	n	n	n	n	x	n
SMILES	Ecoli WT expand	tolC growth inh	PTK2B oligo ant	PostGolgi ctrl	Candida biofilm	PostGolgi yeast
O=C(CC1NCCNC1=O)OCCCc1ccccc1 (stereo not drawn)	n	n	x	n	n	n
COCCNC(=O)C(c1cccs1)N(C(=O)Cn1nnc2ccccc21)c1ccc(OC)cc1 (stereo not drawn)	x	x	n	x	n	x
CS(=O)(=O)c1nc(-c2ccc(Br)cc2)cc(-c2ccccc2)c1C#N	n	x	n	74	n	n
COC(=O)c1c(NC(NC(=O)C(C)(C)C)C(Cl)(Cl)Cl)sc2c1CCC2 (stereo not drawn)	n	x	n	51	x	n
O=C1CN(C(=O)COC(=O)c2ccccc2NCc2ccco2)c2ccccc2N1	n	x	n	n	x	n
CCOC(=O)N1CCC(Nc2c(NCCCN(CC)CC)c(=O)c2=O)CC1	n	x	x	n	n	n
O=C(NNC(=O)c1ccc([N+](=O)[O-])o1)c1ccccc1	100	x	n	n	n	n
Cc1cccc(C(=O)N2CCN(c3ccc([N+](=O)[O-])c(NCc4ccco4)c3)CC2)c1	n	x	n	38.8	x	n
O=C(COC(=O)CC12CC3CC(CC(C3)C1)C2)Nc1ncc(Cl)cc1Cl	n	x	n	37	n	n
Cc1cccc(C)c1N(CC(=O)Nc1cc(Cl)ccc1Oc1ccccc1)S(C)(=O)=O	n	x	n	50	x	n
